From the EternaBench riboswitch data

System: MS2 coat protein
Experiment: apparent Kd, MS2 coat protein; higher = weaker binding; RNA-MaP array; FMN 200 µM where present
In short: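 Two titrations, one without ligand and one with constant ligand, were run with SNAP-549-labelled MS2 coat protein from 0.7 or 1.5 nM, doubling to 3 µM. The targets were designs transcribed by stalled E. coli RNA polymerase on Illumina sequencing-chip clusters, in 100 mM Tris-HCl pH 7.5, 80 mM KCl, 4 mM MgCl2, BSA, DTT, yeast tRNA and Tween-20. The apparent Kd is the median of filtered per-cluster binding-curve fits, with green signal normalised to red-channel RNA signal and control-cluster median Fmax.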

[1] = designed as: ON switch for flavin mononucleotide, no ligand
[2] = ligand present: flavin mononucleotide, designed as: ON switch for flavin mononucleotide
[3] = designed as: OFF switch for flavin mononucleotide, no ligand
[4] = ligand present: flavin mononucleotide, designed as: OFF switch for flavin mononucleotide

| Sequence | apparent Kd [1] [nM] | apparent Kd [2] [nM] | apparent Kd [3] [nM] | apparent Kd [4] [nM] |
| --- | --- | --- | --- | --- |
| GCGAUUUUGUAAGGAUAUACACGAGUUUUAAGUGUAGAAGGUACUUACAUGAGGAUCACCCAUGUAUAAAUGUAUAAUGGUCGC | 12.4 | 9.82 | – | – |
| AAAAAGUGAGGAUAUACAUGAGGAUCACCCAUGUGAAAUCGGAAAAAAAACGAAAAAAGUAGAAGGCACAAAAA | – | – | 25.3 | 24.5 |
| CUUUUGUGAGGAUAUCAGGUGUGCUAGCGUACUGGUACAUCUGAGAAGGCACAUGAGGAUCACCCAUGUUCCUU | – | – | 13.4 | 29.2 |
| UUUAUAUAGUAAGGAUAUGUAUUAUUUCUAUCAACAGAAGGUACUGACAUGAGGAUCACCCAUGUUUUAGUGUGGGCAUGUAGU | – | – | 261 | 381 |
| AAUAUGUUGCAGAAGGUUAUUUUUAUAACGAUCCAUUUGACAUGAGGAUCACCCAUGUAAUUGAUGAAGGAUAUGCAAUAUAUU | – | – | 6.42 | 7.18 |
| CAGUACUGAGGAUAUACAUGAGGAUCACCCAUGUGUUCCAGCUAGGAAACUAGGAAAAGUAGAAGGCAGUACUG | – | – | 22.1 | 261 |
| GAUCCACAUGAGGAUCACCCAUGUGAGGAUAUGAUACUAUGUACUUCGGUACAUAGUAUCAGAAGGCACGGAUC | – | – | 27.1 | 31.6 |
| UUUAAGCUCACAUGAGGAUCACCCAUGUCCGUUCGCCCGGACAGAAGGCACCCAUGACAAUGCGGUGAGGAUAUGUCAGCAAGG | 120 | 13.1 | – | – |
| GCAGCUUAUGCAGGAUAUCAGCACGUGUAGUGCUGAGAAGGGCACAUGAGGAUCACCCAUGUGAUCAAUUAAUAUAAAUGCUGC | – | – | 12.8 | 48.5 |
| GGUAGAAACAUUAACAUGAGGAUCACCCAUGUCAAAAGAAAUGAGGAUAUCGUAUUCAAUGUAUAUGAGAAGGCAUGGUCUGCC | 15.7 | 10.7 | – | – |
| AAAGUUGGUAGGCCCUUGGAACAUGAGGAUCACCCAUGUAAGGAGGAUAUGCCCGGUACCCGCUGGCAGAAGGCCUUAUAAGAA | – | – | 20.5 | 143 |
| GUCCUCCGUGCCCUUAACGCACAUGAGGAUCACCCAUGUAGGAGAAGGGCCCAACAAAUCAAAGGGCAGGAUAUCCAAAUCAUG | – | – | 75.1 | 18.9 |
| GGUCACGUAGGAUAUACCUGGGCCUCUGAAUUCGGCAAUUUACAUGAGGAUCACCCAUGUAGAAGGACGAUGGC | – | – | 120 | 97.6 |
| AUAAAUCAUGUAGGAUAUGCGUGGCGAAGCUAUGCAGAAGGACAUGAGGAUCACCCAUGUCUUUCCGUCUGCGUACAGACGGAA | – | – | 33.4 | 311 |
| UUCGAAUUGUAGGAUAUUUUGCCCGAUUGGGCGGGAGAAGGGCAGACAUGAGGAUCACCCAUGUGUCAGGCAGU | – | – | 40.8 | 40.5 |
| GCGUACAUAUCAGGAUAUCAUUGUAUUGUUUUACUCAGUGUAUACAUGAGGAUCACCCAUGUUCUUGAGAAGGGAUUACUACGC | – | – | 15.1 | 14.1 |
| ACAUGUAAUACAGGAUAUGUUAUACAUUAAUCAAUCAGUUAUUAUGAUUAUACAGAAGGGUAUACAUGAGGAUCACCCAUGUUA | – | – | 19.7 | 26.2 |
| UUUUUUAUGUAAGGAUAUCGAUUAUAUACACAUCCUACAUGAGGAUCACCCAUGUUUUAAUUUAUCGAGAAGGUACAUUGUCUG | 34.1 | 36.5 | – | – |
| UACAGCGUAGAUAAUAAUGAAUACAUGAGGAUCACCCAUGUAUAGGAUAUGCAGUGGAAUACACUGCAGAAGGAUACAUCGCUG | – | – | 16.4 | 23 |

| Sequence | apparent Kd [1] [nM] | apparent Kd [2] [nM] | apparent Kd [3] [nM] | apparent Kd [4] [nM] |
| --- | --- | --- | --- | --- |
| ACUGUUUGAUUCCUCUUUUACAUGAGGAUCACCCAUGUUAUCGAGGAUAUGCAUUAGAGUGUUUAGCAGAAGGCGAUGUAAUUG | – | – | 6.51 | 20.8 |
| GUCAGCUCGUGAGGAUAUACAACACUGCUUCGGCAGUGUAUUAAGAUCACAUGAGGAUCACCCAUGUAGAAGGCGCGAGCUGAU | – | – | 13.3 | 243 |
| UUGGACGUCGUAGGAUAUGUAGGAUAUUCCUACAUGAGGAUCACCCAUGUUGACAUGGAAGAAGGACAGAAUGACGAUGUCCAU | 374 | 5.51 | – | – |
| GUUAAACAUGAGGAUCACCCAUGUAAGGAUAUGCUGCGGUCGCGAUGAAGUGACUGCAGCAGAAGGUACAAUUG | – | – | 109 | 75.9 |
| GCCCGGGCAAACAUGAGGAUCACCCAUGUGUUAUACUUAAUAUAGGAUAUGUUUAUACUUUUUGGGCAGAAGGAUGGCCCGGGC | 35.1 | 32.4 | – | – |
| CAGUACAUGUUAGGAUAUGAUUCGGUACAGCGAUCAGAAGGAACAUGAGGAUCACCCAUGUGACCCACGAUUUGCAAACUAAGA | – | – | 8.43 | 17.8 |
| UCGCUGCGAGGAUAUACAUGAGGAUCACCCAUGUACGGGUCCGGGUCUAAGUUGAUAAGUAGAAGGCGCAGUGA | – | – | 125 | 112 |
| UAAUCUCAGAUAGGAUAUAUAGGAUAACUUAAGACCUAACAUGAGGAUCACCCAUGUGAUUAUUCGUAGAAGGAUCAUUGAACC | 206 | 217 | – | – |
| AUCAGCUCGUCAGGAUAUACGUCACUGCGUCAGCAGUGUGGUUAGAUCACAUGAGGAUCACCCAUGUAGAAGGGACGAGCUGAU | – | – | 23.4 | 458 |
| AAUUAAUUGUAGAAGGUACUUAAUUAUGAUAUGUAAGGAUAUACGAUAUUAUUACGACAUGUAUGACAUGAGGAUCACCCAUGU | 12.4 | 9.23 | – | – |
| UUGUUAUAUGUAGGAUAUGCAUAUUAUUAUUAUGCAGAAGGACAUGAGGAUCACCCAUGUAUAUUGUUAUUAUAUAUUAUAUAU | – | – | 24.2 | 32.5 |
| GCCUCAGAAUUAAUUGUGAGAAGCAGAAGGCUAUAUCUCAUGUUAAACAUGAGGAUCACCCAUGUAGAGGAUAUGCUAUUACAG | – | – | 58.9 | 282 |
| AUGAGUAAAGCAGGAUAUCUAUUGUCUCAGUAACAUGAGGAUCACCCAUGUAGAGAAGGGCUUAGUCAUUCACUUCGGAGUUGU | – | – | 14.8 | 38 |
| AAAAGCUCAGGAUAUACGGUCUGUUGUUGAGAAAUAAAAAAACAUGAGGAUCACCCAUGUAGAAGGGAGCGAAA | – | – | 79.5 | 160 |
| GGAGCUCCUGACAUGAGGAUCACCCAUGUUCACUUAUUAACUCAGGAUAUCGUCUCGAAACGAGACGAGAAGGGAGAUGCUCCU | 8.36 | 6.76 | – | – |
| GCCUUACUGGUCAGGAUAUACAUUUGUUACUCUUUGUAGAAGGGACAUGAGGAUCACCCAUGUACAUUACAUUC | – | – | 20.8 | 27.2 |
| AUCGUGUUAGGAUAUACACGUCGCUGGGUAGCUAGCGAUGGGUAGAAGGAACAUGAGGAUCACCCAUGUUCGGG | – | – | 178 | 188 |
| UUUAAUUUGUAGAAGGACGACUAUUAAUAUUUCGUAGGAUAUACUAUUUACAUGAGGAUCACCCAUGUUUAAAUGGAACAAUGU | – | – | 8.35 | 12.4 |
| UCCUCACAUGAGGAUCACCCAUGUCAGGAUAUCUGCGAGCAAUGGCCAAGGCCACUCAGGAGAAGGGACGUCAA | – | – | 16.3 | 22.3 |

| Sequence | apparent Kd [1] [nM] | apparent Kd [2] [nM] | apparent Kd [3] [nM] | apparent Kd [4] [nM] |
| --- | --- | --- | --- | --- |
| ACAUGAUAUGUAGGAUAUCACAUUAAUUGAUUAAUAUAUGAAUAUAGAAUUUGAGAAGGACAUUUACAUGAGGAUCACCCAUGU | – | – | 15.7 | 10.8 |
| UCCUACAUGGGAGGAUAUCCUCAUGAGACAUGAGGAUCACCCAUGUAUUAUAAGCCGAAAGGCAAGGAGAAGGCCCAUGUAGGU | 34.9 | 18 | – | – |
| GCGUUGUACGAGAAGGCCAAUACAUGAGGAUCACCCAUGUUAAGUUGUUUUGGAGGAUAUCGAUCAUCUACAAUAAUGCAACGC | – | – | 6.74 | 6.03 |
| AGAAAGUCAGGAUAUCGAAGGUAGUGGAGAGGAGUGUGGUACGAGAAGGGACAUGAGGAUCACCCAUGUAGGAG | – | – | 34.1 | 31.4 |
| AGAAUUGGUAGAUAAAAGGUCACACAGGAUAUACUCCCAACAUGAGGAUCACCCAUGUACUGGCGGUAGAAGGGUGGGAUCCUC | 33.6 | 8.52 | – | – |
| GAAAAACAUGAGGAUCACCCAUGUAGAAAUAUGGGAGGAUAUACAAAGUCGAAAGACAAAGUAGAAGGCCUAAAAG | 146 | 26.9 | – | – |
| AAUUAGGUCACAGGAUAUACAACUUCCAUUGCUGUAGAAGGGUGUCACAUACUUAGCUGACAUGAGGAUCACCCAUGUAUCCAC | 243 | 95.2 | – | – |
| AAUAGUACAGGAUAUACAUGAGGAUCACCCAUGUGAAAAUUAAGUGGCGUACCACAAAGUAGAAGGGUACUGGA | – | – | 22.8 | 71.4 |
| CUUUAGUGAGGAUAUCUGGCUUCGAUCGUGAGAUCGAGGCUAGAGAAGGCACAUGAGGAUCACCCAUGUUCCUU | – | – | 15.4 | 34.7 |
| GUGAAGUGAGGAUAUACGAGAGAGGCUGAACCGGACGAGAAGUAGAAGGCACAUGAGGAUCACCCAUGUAAGGA | – | – | 33 | 32.1 |
| UAUGUUGUUGUGAGGAUAUACUUUGUUUGACCGUAGUAGAAGGCACAUGAGGAUCACCCAUGUAGAUUUUUGGU | – | – | 9.74 | 13.6 |
| AGUAUACAUGAGGAUCACCCAUGUCAGUAACUGACAGGAUAUGCGUUGCAUCACUGUAAUGCAGAAGGGUCUUGUA | 507 | 115 | – | – |
| CGUACACAUGAGGAUCACCCAUGUCAGAUUUGGUCAGGAUAUGGGCGGCAUCCGCUAUAGCCAGAAGGGACUGUUG | 173 | 204 | – | – |
| UUGUACAUAGGAUAUAGUUGUUUCUACAUGAGGAUCACCCAUGUUAUUCCUCUCUCCCUUCUAGAAGGAUGUUUUU | – | – | 40.9 | 38 |
| UGAACCCAUGUUAGGAUAUCAGGCCGAGGAAGUUCUGAGAAGGGACAUGAGGAUCACCCAUGUAUAAAAGAAAC | – | – | 70.6 | 41.8 |
| UUAUAAAGAGUGAGGAUAUGCUGGUCCAUGGAUCAGCAGAAGGCACAUGAGGAUCACCCAUGUAAAAUAAUAUU | – | – | 18.3 | 37.6 |
| GUAGAGUCAGGAUAUACAAGAUCGAAAGAUCGAAGAUCCAUACAUGAGGAUCACCCAUGUAGAAGGGACUCUAC | – | – | 17.1 | 35.8 |
| CUGAGCUGAGGAUAUACAUGAGGAUCACCCAUGUGUUCGAGCUUGCGUACAGGCAGAUGUAGAAGGCAGUUCGG | – | – | 26.7 | 99.3 |
